Broadly, the IC50 is the midpoint of a concentration-inhibition curve.

The structures appear in SMILES notation. Calls of active or inactive are those of the source. The rule behind the calls is not given here.

Test [1] in a line: Inhibition of amyloid beta (1 to 40) aggregation by beta amyloid self seeding radioassay. The gist of the method: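 Aβ(1-40) at 30 μM unlabeled, plus a tracer amount of 125I-Aβ(1-40), incubated with compound in 50 mM NaPi, 150 mM NaCl, 1 M urea, 0.02% w/v NaN3, pH 7.5. Radiolabeled fibrils retained on a 0.2 µm filter were measured. Eight compound concentrations were tested, and IC50 was taken by logit transformation of the titration curves. Values are the average of two separate experiments.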

Test [2] is described as follows: Inhibition of amyloid beta (1 to 40) aggregation by beta amyloid self seeding thioflavin T assay. The gist of the method:
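Compound was incubated with 30 μM Aβ(1-40) in 50 mM NaPi, 150 mM NaCl, 1 M urea, 0.02% w/v NaN3, pH 7.5. Thioflavin T at 5 µM was added after fibril formation, and fluorescence was read as β-sheet fibril content. IC50 came from eight concentrations by logit transformation of the titration curves. Values are the mean of two separate experiments.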

The nature of test [3]: Inhibition of amyloid beta (1 to 40) aggregation assessed as appearance of smaller fragmented amyloid beta species at 50 uM by atomic force microscopy study.
Test [4] deals with Mus musculus. Nature of the test: Reduction in mean senile plaque area in Tg2576 mouse overexpressing human betaAPP695SWE at 200 mg/kg/day, po administered with chow. In kind it is functional. Also noted: scale not given: the % may be the effect or the level left.
The test system of test [5] is Mus musculus. Nature of the test: Reduction in senile plaque load in Tg2576 mouse overexpressing human betaAPP695SWE at 200 mg/kg/day, po administered with chow for 7 months. It counts as functional. Also noted: scale not given: the % may be the effect or the level left.

Consider `O=C(O)c1ccccc1Nc1ccc(CCc2ccc(F)c(F)c2)cc1`, for which the IC50 in test [1] was > 100 µM; in test [2], 2 µM.
Consider `O=C(O)c1ccccc1Nc1ccc(CCCc2cc(Cl)cc(Cl)c2)cc1`, for which the concentration for half-maximal inhibition (IC50) in test [1] and in test [2] was 3 µM each time.
For `O=C(O)c1ccccc1Nc1ccc(CCc2ccccc2Cl)cc1`, the IC50 in test [1] was > 100 µM; in test [2] it was 5 µM.
The matching figures for `O=C(O)c1cccnc1Nc1ccc(CCCc2ccc(Cl)c(Cl)c2)cc1`: 60 µM and 5 µM.
In the case of `O=C(O)c1cc([N+](=O)[O-])ccc1Nc1ccc(CCc2cccc(Cl)c2)cc1`, the half-maximal inhibitory concentration (IC50) in test [1] is 33 µM; in test [2], 0.3 µM.
On to `O=C(O)c1cc([N+](=O)[O-])ccc1Nc1ccc(CCc2ccccc2)cc1`, for which the IC50 worked out at 70 µM in test [1] and 1.5 µM in test [2].
For `O=C(O)c1ccccc1Nc1ccc(CCCc2ccc(Cl)cc2)cc1`, the values for the 50% inhibitory concentration (IC50) in test [1] and in test [2] were 3 µM and 2 µM, respectively.
On the same counts, the results for `O=C(O)c1ccccc1Nc1ccc(CCCc2cccc(Cl)c2)cc1` are 4 µM and 3 µM.
Turning to `O=C(O)c1ccccc1Nc1ccc(CCCc2ccccc2)cc1`, the results for the IC50 in test [1] and in test [2] were 14 µM and 5 µM, respectively.
The matching figures for `O=C(O)c1cccnc1Nc1ccc(CCc2ccc(Cl)c(Cl)c2)cc1`: 7 µM and 2 µM.
For `COc1ccc(CCCc2ccc(Nc3ccccc3C(=O)O)cc2)cc1`, the IC50 stood at 30 µM in test [1] and 17 µM in test [2].
On to `Cc1ccc(Nc2ccc(CCCc3ccc(Cl)c(Cl)c3)cc2)c(C(=O)O)c1`, for which the IC50 in test [1] and in test [2] was > 100 µM in each case.
`O=C(O)c1ccccc1Nc1ccc(CCc2cccc(Cl)c2)cc1`: the half-inhibitory concentration (IC50) in test [1] is > 100 µM; in test [2], 19 µM.
In the case of `Cc1ccc(CCCc2ccc(Nc3cc(F)ccc3C(=O)O)cc2)cc1C`, the values for the IC50 in test [1] and in test [2] were 12 µM and 5.4 µM, respectively.
With `COc1ccc(CCCc2ccc(Nc3cc(F)ccc3C(=O)O)cc2)cc1`, the half-inhibitory concentration (IC50) was 14 µM in test [1] and 9 µM in test [2].
Consider `O=C(O)c1ccccc1Nc1ccc(CCCc2ccccc2Cl)cc1`, for which the concentration for half-maximal inhibition (IC50) in test [1] was found to be 6 µM; in test [2] it was 2 µM.
`COc1ccc(CCc2ccc(Nc3ccccc3C(=O)O)cc2)cc1`: the IC50 in test [1] and in test [2] was > 100 µM each time.
With `O=C(O)c1cc(F)ccc1Nc1ccc(CCCc2ccc(Cl)c(Cl)c2)cc1`, the concentration for half-maximal inhibition (IC50) in test [1] worked out at 86 µM; in test [2], 1 µM.
Consider `O=C(O)c1ccccc1Nc1ccc(CCCc2ccc(F)c(F)c2)cc1`, for which the 50% inhibitory concentration (IC50) in test [1] was found to be 8 µM; in test [2] it was 5 µM.
Regarding `Cc1ccc(CCc2ccc(Nc3ccccc3C(=O)O)cc2)cc1C`, the half-maximal inhibitory concentration (IC50) was > 100 µM in test [1] and 10 µM in test [2].
Take `O=C(O)c1cc([N+](=O)[O-])ccc1Nc1ccc(CCN2CCC3CCCCC3C2)cc1` (stereo not given): the IC50 came to 5 µM in test [1] and 1 µM in test [2].
For the compound `CCN(CC)c1ccc(Nc2ccc(CCc3ccc(Cl)c(Cl)c3)cc2)c(C(=O)O)c1`, the IC50 in test [1] is > 100 µM; in test [2] it was 53 µM.
`COC(=O)c1ccc(Nc2ccc(CCc3ccc(Cl)c(Cl)c3)cc2)cc1`: the IC50 in test [1] and in test [2] was > 100 µM in each case.
Turning to `O=C(O)c1cc(Nc2ccc(CCc3ccc(Cl)c(Cl)c3)cc2)ccc1C(F)(F)F`, the figures for the half-inhibitory concentration (IC50) in test [1] and in test [2] were > 100 µM and 35 µM, respectively.
For `O=C(O)c1ccccc1Nc1ccc(CCc2cc(Cl)cc(Cl)c2)cc1`, the half-maximal inhibitory concentration (IC50) was > 100 µM in test [1] and 15 µM in test [2].
For the compound `O=C(O)c1ccc(Nc2ccc(CCc3ccc(Cl)c(Cl)c3)cc2)cc1`, the concentration for half-maximal inhibition (IC50) in test [1] was > 100 µM; in test [2], 10 µM.
On the same counts, the results for `Cc1ccc(CCCc2ccc(Nc3ccc([N+](=O)[O-])cc3C(=O)O)cc2)cc1C` are 14 µM and 6 µM.
The matching figures for `O=C(O)c1c(Nc2ccc(CCc3ccc(Cl)c(Cl)c3)cc2)cccc1C(F)(F)F`: 70 µM and 0.1 µM.
The matching figures for `O=C(O)c1cc([N+](=O)[O-])ccc1Nc1ccc(CCc2ccc(F)c(F)c2)cc1`: 41 µM and 4 µM.
With `O=C(O)c1ccccc1Nc1ccc(CCc2ccc(Cl)c(Cl)c2)cc1`, the results for the IC50 in test [1] and in test [2] were > 100 µM and 2 µM, respectively. Besides, the result in test [3] was Active. The results for the Activity in test [4] and in test [5] were 2.1% and 44%, respectively.
With `O=C(O)c1ccccc1Nc1ccc(CCN2CCC3CCCCC3C2)cc1` (stereo not given), the IC50 in test [1] is > 100 µM; in test [2] it was 1 µM.
The matching figures for `Cc1ccc(CCCc2ccc(Nc3ccc(F)cc3C(=O)O)cc2)cc1C`: > 100 µM and 1 µM.
With `O=C(O)c1cc([N+](=O)[O-])ccc1Nc1ccc(CCc2ccc(Cl)c(Cl)c2)cc1`, the results for the IC50 in test [1] and in test [2] were 43 µM and 0.5 µM, respectively.
The matching figures for `CCCCN(CCCC)c1ccc(CCc2ccc(Nc3ccc([N+](=O)[O-])cc3C(=O)O)cc2)cc1`: 15 µM and 1 µM.
The matching figures for `O=C(O)c1ccccc1Nc1ccc(CCc2cccc(F)c2)cc1`: > 100 µM and 70 µM.
The matching figures for `O=C(O)c1cccc(C(F)(F)F)c1Nc1ccc(CCc2ccc(Cl)c(Cl)c2)cc1`: > 100 µM and 30 µM.
Turning to `O=C(O)c1ccccc1Nc1ccc(CCCc2cccc(Br)c2)cc1`, the IC50 in test [1] stood at 2 µM; in test [2], 3 µM.
Regarding `COc1ccc(CCCc2ccc(Nc3ccc(F)cc3C(=O)O)cc2)cc1`, the half-inhibitory concentration (IC50) turned out to be 14 µM in test [1] and 10 µM in test [2].
Consider `O=C(O)c1cc([N+](=O)[O-])ccc1Nc1ccc(CCc2ccc(Cl)cc2)cc1`, for which the concentration for half-maximal inhibition (IC50) in test [1] worked out at 15 µM; in test [2], 0.4 µM.
The matching figures for `O=C(O)c1cccc(Nc2ccc(CCc3ccc(Cl)c(Cl)c3)cc2)c1`: > 100 µM and 10 µM.
Regarding `Cc1ccc(CCCc2ccc(Nc3ccccc3C(=O)O)cc2)cc1`, the IC50 in test [1] is 9 µM; in test [2], 1 µM.
For the compound `CCN(CC)c1ccc(CCCc2ccc(Nc3ccccc3C(=O)O)cc2)cc1`, the figures for the IC50 in test [1] and in test [2] were 3 µM and 1 µM, respectively.
As to `O=C(O)c1ccccc1Nc1ccc(CCCc2ccc(Cl)cc2Cl)cc1`, the IC50 in test [1] and in test [2] was 2 µM in each case.
Turning to `O=C(O)c1ccccc1Nc1ccc(CCCc2ccc(F)c(C(F)(F)F)c2)cc1`, the half-inhibitory concentration (IC50) in test [1] is 5 µM; in test [2] it was 3 µM.
Turning to `O=C(O)c1cc([N+](=O)[O-])ccc1Nc1ccc(CCc2ccccc2Cl)cc1`, the IC50 in test [1] came to 3 µM; in test [2], 0.5 µM.
As to `O=C(O)c1ccccc1Nc1ccc(CCc2ccc(Cl)cc2)cc1`, the IC50 is > 100 µM in test [1] and 3 µM in test [2].
Consider `Cc1ccc(Nc2ccc(CCc3ccc(Cl)c(Cl)c3)cc2)c(C(=O)O)c1`, for which the concentration for half-maximal inhibition (IC50) in test [1] was > 100 µM; in test [2], 2 µM.
With `O=C(O)c1cc(Nc2ccc(CCc3ccc(Cl)c(Cl)c3)cc2)ccc1F`, the half-inhibitory concentration (IC50) in test [1] was > 100 µM; in test [2], 3 µM.
As for `Cc1ccc(CCc2ccc(Nc3ccc([N+](=O)[O-])cc3C(=O)O)cc2)cc1C`, the IC50 was determined as 12 µM in test [1] and 2 µM in test [2].
For the compound `O=C(O)c1cc([N+](=O)[O-])ccc1Nc1ccc(CCc2ccc(F)c(C(F)(F)F)c2)cc1`, the figures for the half-inhibitory concentration (IC50) in test [1] and in test [2] were 3 µM and 0.8 µM, respectively.
In the case of `Cc1ccc(CCCc2ccc(Nc3ncccc3C(=O)O)cc2)cc1C`, the IC50 in test [1] was found to be 14 µM; in test [2], 9 µM.
As to `O=C(O)c1ccccc1Nc1ccc(CCc2ccc(F)c(C(F)(F)F)c2)cc1`, the IC50 in test [1] is > 100 µM; in test [2], 2 µM.
With `O=C(O)c1ccc(C(F)(F)F)cc1Nc1ccc(CCc2ccc(Cl)c(Cl)c2)cc1`, the IC50 in test [1] came to 27 µM; in test [2], 4 µM.
Take `Cc1ccc(CCCc2ccc(Nc3ccccc3C(=O)O)cc2)cc1C`: the 50% inhibitory concentration (IC50) in test [1] worked out at 6 µM; in test [2], 3 µM.
Consider `O=C(O)c1cc([N+](=O)[O-])ccc1Nc1ccc(CCc2ccc(Cl)c(C(F)(F)F)c2)cc1`, for which the 50% inhibitory concentration (IC50) in test [1] was determined as 16 µM; in test [2] it was 1 µM.
The matching figures for `Cc1ccc(Nc2ccc(CCCc3ccc(C)c(C)c3)cc2)c(C(=O)O)c1`: 16 µM and 3 µM.
On to `O=C(O)c1ccccc1Nc1ccc(CCc2ccc(Cl)cc2Cl)cc1`, for which the results for the IC50 in test [1] and in test [2] were > 100 µM and 51 µM, respectively.
Regarding `Cc1ccc(CCc2ccc(Nc3ccccc3C(=O)O)cc2)cc1Cl`, the IC50 in test [1] turned out to be 88 µM; in test [2] it was 1 µM.
On the same counts, the results for `O=C(O)c1cc([N+](=O)[O-])ccc1Nc1ccc(CCc2ccc(Cl)cc2Cl)cc1` are 17 µM and 4 µM.
Regarding `O=C(O)c1cc([N+](=O)[O-])ccc1Nc1ccc(CCCc2ccc(Cl)c(Cl)c2)cc1`, the concentration for half-maximal inhibition (IC50) in test [1] was > 100 µM; in test [2], 1 µM.
`O=C(O)c1ccccc1Nc1ccc(CCc2ccccc2)cc1`: the IC50 in test [1] is 60 µM; in test [2] it was 10 µM.
